Reference: ChEMBL document CHEMBL2069218, “Water-soluble pyrazolo[4,3-e][1,2,4]triazolo[1,5-c]pyrimidines as human A₃ adenosine receptor antagonists” (J Med Chem, 2012)

How the values were obtained:
Adenosine receptor A1 = target: T1, Adenosine receptor A1 (Homo sapiens, UniProt P30542); assay: Displacement of [3H]DPCPX from human adenosine A1 receptor expressed in CHO cells after 120 mins by scintillation counter; type: cell-based
T1 sequence (P30542 whole entry): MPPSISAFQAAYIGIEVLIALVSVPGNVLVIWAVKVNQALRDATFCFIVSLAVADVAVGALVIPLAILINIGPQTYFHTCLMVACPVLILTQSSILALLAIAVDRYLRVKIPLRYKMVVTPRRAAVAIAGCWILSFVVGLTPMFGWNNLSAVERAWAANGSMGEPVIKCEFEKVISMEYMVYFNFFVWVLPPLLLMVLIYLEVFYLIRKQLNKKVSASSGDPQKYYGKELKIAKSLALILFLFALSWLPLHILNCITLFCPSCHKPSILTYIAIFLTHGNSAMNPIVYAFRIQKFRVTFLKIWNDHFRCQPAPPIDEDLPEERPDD
In short: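 Membranes from CHO cells expressing human A1 (50 μg protein), in 50 mM Tris-HCl pH 7.4, pretreated with adenosine deaminase 2 IU/mL. [³H]DPCPX 1 nM, 6–8 test concentrations, 120 min at 25 °C. Nonspecific binding with 1 μM DPCPX. GF/B filtration. Ki by Cheng–Prusoff.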

Adenosine receptor A2a = Adenosine receptor A2a (Homo sapiens, UniProt P29274); assay: Displacement of [3H]ZM241385 from human adenosine A2A receptor expressed in CHO cells after 60 mins by scintillation counter; type: cell-based
Sequence of Adenosine receptor A2a (P29274 whole entry): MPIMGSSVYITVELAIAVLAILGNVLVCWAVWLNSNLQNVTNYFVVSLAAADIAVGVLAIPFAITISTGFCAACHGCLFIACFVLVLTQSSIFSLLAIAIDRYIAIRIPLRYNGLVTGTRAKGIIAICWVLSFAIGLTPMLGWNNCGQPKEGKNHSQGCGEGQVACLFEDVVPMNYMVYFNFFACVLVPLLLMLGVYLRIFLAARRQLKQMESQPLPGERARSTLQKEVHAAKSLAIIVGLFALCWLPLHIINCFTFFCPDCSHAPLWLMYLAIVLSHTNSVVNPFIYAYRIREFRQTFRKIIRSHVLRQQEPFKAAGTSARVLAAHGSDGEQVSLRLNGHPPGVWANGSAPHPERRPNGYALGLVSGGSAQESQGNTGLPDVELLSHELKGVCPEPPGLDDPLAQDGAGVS
In short: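 Membranes from CHO cells expressing human A2A (50 μg protein), in 50 mM Tris-HCl, 10 mM MgCl2, pH 7.4, adenosine deaminase pretreated. [³H]ZM241385 2 nM, 6–8 concentrations, 60 min at 4 °C. Nonspecific binding with 1 μM ZM241385. Filtration, scintillation counting. Ki by Cheng–Prusoff. 3–4 experiments in duplicate.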

Adenosine receptor A3 [1] = target: T2, Adenosine receptor A3 (Homo sapiens, UniProt P0DMS8); assay: Displacement of [3H]MRE-3008-F20 from human adenosine A3 receptor expressed in CHO cells after 120 mins by scintillation counter; type: cell-based
T2 sequence (P0DMS8 whole entry): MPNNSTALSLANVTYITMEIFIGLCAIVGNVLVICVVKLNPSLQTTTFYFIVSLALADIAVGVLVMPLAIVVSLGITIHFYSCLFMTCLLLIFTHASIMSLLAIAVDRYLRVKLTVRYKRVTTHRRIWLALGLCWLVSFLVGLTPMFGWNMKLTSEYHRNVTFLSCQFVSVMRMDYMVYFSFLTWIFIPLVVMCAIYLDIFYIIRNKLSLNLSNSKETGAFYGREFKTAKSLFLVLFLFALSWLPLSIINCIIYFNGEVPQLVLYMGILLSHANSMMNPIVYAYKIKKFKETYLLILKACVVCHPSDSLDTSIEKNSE

Adenosine receptor A2b = target: T3, Adenosine receptor A2b (Homo sapiens, UniProt P29275); assay: Antagonist activity at human adenosine A2B receptor expressed in CHO cells assessed as inhibition of NECA-induced cAMP production; type: functional, cell-based
T3 sequence (P29275 whole entry): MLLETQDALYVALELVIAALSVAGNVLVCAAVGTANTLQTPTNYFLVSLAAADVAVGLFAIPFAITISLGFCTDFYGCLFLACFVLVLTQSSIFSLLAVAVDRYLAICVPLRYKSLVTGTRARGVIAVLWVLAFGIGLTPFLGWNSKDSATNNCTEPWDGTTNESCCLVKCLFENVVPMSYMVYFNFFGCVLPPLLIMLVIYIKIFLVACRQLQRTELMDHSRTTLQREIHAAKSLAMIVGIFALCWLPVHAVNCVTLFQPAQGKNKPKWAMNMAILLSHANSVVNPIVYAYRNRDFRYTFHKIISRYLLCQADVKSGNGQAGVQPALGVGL
In short: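 Intact CHO cells (1 × 10⁶/assay) expressing human A2B, in buffer pH 7.4 with 2 IU/mL adenosine deaminase and Ro 20-1724. Preincubated 10 min at 37 °C. NECA 100 nM stimulus. Stopped with cold 6% TCA, ether-extracted, cAMP measured by competition protein binding with [³H]cAMP. IC50 from sigmoid nonlinear regression.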

Adenosine receptor A3 [2] = target: T2, Adenosine receptor A3; assay: Antagonist activity at human adenosine A3 receptor expressed in CHO cells assessed as forskolin/C1-IB-MECA-induced inhibition of cAMP production; type: functional, cell-based
In short: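 Intact CHO cells (1 × 10⁶/assay) expressing human A3, in buffer pH 7.4 with 2 IU/mL adenosine deaminase and Ro 20-1724. Preincubated 10 min at 37 °C. Forskolin 1 μM with Cl-IB-MECA 100 nM. Stopped with cold 6% TCA, cAMP measured by [³H]cAMP competition protein binding. IC50 by sigmoid nonlinear regression.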

[3] = target: Adenosine receptors; A1 & A3 (Homo sapiens) (UniProt P30542+P0DMS8); assay: Selectivity ratio of Ki for human adenosine A1 receptor to Ki for human adenosine A3 receptor
[4] = Solubility of the compound in water at pH 7.4; type: physicochemical
In short: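 Hydrochloride salts, solubility measured in phosphate-buffered saline at pH 7.4.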

| SMILES | Ki (Adenosine receptor A1) [nM] | Ki (Adenosine receptor A2a) [nM] | Ki (Adenosine receptor A3 [1]) [nM] | IC50 (Adenosine receptor A2b) [nM] | IC50 (Adenosine receptor A3 [2]) [nM] | Ratio Ki [3] | solubility [4] [µg/mL] |
| --- | --- | --- | --- | --- | --- | --- | --- |
| Cn1cc2c(nc(NC(=O)NC3CCN(C(=O)NC4CCCCCC4)CC3)n3nc(-c4ccco4)nc23)n1 | 805 | > 5000 | 7.7 | > 5000 | 26 |  |  |
| Cn1cc2c(nc(NC(=O)NC3CCN(Cc4ccc(Cl)cc4)CC3)n3nc(-c4ccco4)nc23)n1 | 724 | > 5000 | 26 | > 5000 | 91 |  |  |
| Cn1cc2c(nc(NC(=O)NC3CCNCC3)n3nc(-c4ccco4)nc23)n1 | > 5000 | > 5000 | 65 | 2430 | 262 |  |  |
| CN1CCN(C(=O)N2CCC(NC(=O)Nc3nc4nn(C)cc4c4nc(-c5ccco5)nn34)CC2)CC1 | 1120 | 1280 | 31 | 2140 | 120 |  |  |
| Cl.Cn1cc2c(nc(NC(=O)NC3CCN(CC4CCCCC4)CC3)n3nc(-c4ccco4)nc23)n1 | 3410 | > 5000 | 9.7 | > 5000 | 30 | 351 | 8000 |
| Cn1cc2c(nc(NC(=O)NC3CCN(Cc4ccncc4)CC3)n3nc(-c4ccco4)nc23)n1 | 1190 | > 5000 | 39 | > 5000 | 166 |  |  |
| Cn1cc2c(nc(NC(=O)NC3CCN(C(=O)NCCCc4ccccc4)CC3)n3nc(-c4ccco4)nc23)n1 | 112 | 1640 | 14.5 | 1540 | 46 | 7.7 |  |
| Cn1cc2c(nc(NC(=O)NC3CCN(Cc4ccccc4)CC3)n3nc(-c4ccco4)nc23)n1 | 703 | 526 | 30 | 2060 | 121 |  |  |
| C#CCN1CCC(NC(=O)Nc2nc3nn(C)cc3c3nc(-c4ccco4)nn23)CC1 | 802 | 789 | 25 | > 5000 | 105 |  |  |
| C=CCN1CCC(NC(=O)Nc2nc3nn(C)cc3c3nc(-c4ccco4)nn23)CC1 | 3360 | 1420 | 51 | > 5000 | 212 |  |  |
| Cn1cc2c(nc(NC(=O)NC3CCN(C(=O)NC4CCCC4)CC3)n3nc(-c4ccco4)nc23)n1 | 744 | > 5000 | 9.3 | > 5000 | 30 |  |  |
| CCNC(=O)N1CCC(NC(=O)Nc2nc3nn(C)cc3c3nc(-c4ccco4)nn23)CC1 | 1500 | > 5000 | 30 | > 5000 | 116 |  |  |
| Cn1cc2c(nc(NC(=O)NC3CCN(C(=O)NCc4ccc(Cl)cc4)CC3)n3nc(-c4ccco4)nc23)n1 | 614 | 1140 | 25 | 505 | 90 |  |  |
| Cn1cc2c(nc(NC(=O)NC3CCN(C(=O)NC4CCCCC4)CC3)n3nc(-c4ccco4)nc23)n1 | 761 | > 5000 | 13.7 | > 5000 | 44 |  |  |
| Cn1cc2c(nc(NC(=O)NC3CCN(C(=O)Nc4ccncc4)CC3)n3nc(-c4ccco4)nc23)n1 | 1300 | 1860 | 21 | 3240 | 82 |  |  |
| CN1CCC(NC(=O)Nc2nc3nn(C)cc3c3nc(-c4ccco4)nn23)CC1 | > 5000 | > 5000 | 253 | > 5000 | 910 |  |  |
| Cn1cc2c(nc(NC(=O)NC3CCN(C(=O)NCc4ccccc4)CC3)n3nc(-c4ccco4)nc23)n1 | 525 | > 5000 | 8.1 | 1110 | 29 |  |  |
